Laboratory results published in ChEMBL document CHEMBL1157908, “Macrocyclic pyridyl polyoxazoles: selective RNA and DNA G-quadruplex ligands as antitumor agents” (J Med Chem, 2010).

What was measured:
[1] = Cytotoxicity against human RPMI8402 cells by MTA assay; assay type: functional, cell-based; settings: RPMI 8402
How it was run: (§1)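 MTT microtiter assay. Cells were kept at 37 °C in 5% CO2 in RPMI with 10% heat-inactivated FBS, 2 mM L-glutamine and penicillin/streptomycin. Continuous exposure to a range of drug concentrations for four days, then MTT read-out. Drug-free control included. IC50 from at least two assays, each in six replicate wells.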

[2] = Cytotoxicity against wild type human KB3-1 cells by MTA assay; assay type: functional, cell-based; settings: KB 3-1; how it was run: as §1
[3] = Cytotoxicity against human KBV1 cells expressing MDR1 by MTA assay; assay type: functional, cell-based; settings: KB-V1; how it was run: as §1
[4] = Cytotoxicity against human KBH5.0 cells expressing efflux transporter BCRP by MTA assay; assay type: functional, cell-based; settings: KBH5.0 cell; how it was run: as §1
Nucleic Acid [5] = assay: Thermal stabilization of Salmon testes duplex DNA assessed as change in transition temperature at 15 uM after 4 hrs by temperature-dependent spectrophotometry in presence of 150 mM K+ ions; assay type: nucleic-acid assay; settings: Salmonidae
How it was run: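 Salmon testes duplex DNA at 30 μM base pair with ligand at 15 μM. Buffer 10 mM potassium phosphate pH 7.5 with 132 mM KCl (150 mM K+). DNA preheated at 90 °C for 5 min and cooled slowly over 4 hr. Temperature-dependent absorbance recorded in 1 cm quartz cells.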

Nucleic Acid [6] = assay: Thermal stabilization of […] poly(rA).poly(rU) duplex RNA assessed as change in transition temperature at 15 uM after 4 hrs by temperature-dependent spectrophotometry in presence of 150 mM K+ ions; assay type: nucleic-acid assay
Nucleic Acid [7] = assay: Thermal stabilization of human G-quadruplex d[T2G3(T2AG3)3A] DNA assessed as change in transition temperature at 20 uM after 4 hrs by temperature-dependent spectrophotometry in presence of 150 mM K+ ions; assay type: nucleic-acid assay
How it was run: (§2)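 UV melting in 1 cm quartz cells. Sample held 5 μM strand of hTel DNA 24mer or AurA RNA 22mer, with ligand at 20 μM. Buffer 10 mM potassium phosphate pH 7.5 plus 132 mM KCl (150 mM K+ total). Nucleic acids preheated at 90 °C for 5 min and slowly cooled over 4 hr before use. AurA transition followed at 295 nm.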

Nucleic Acid [8] = assay: Thermal stabilization of r[AG4CG2CUG2UCG2AGUG2C] sequence of quadruplex RNA assessed as change in transition temperature at 20 uM after 4 hrs by temperature-dependent spectrophotometry in presence of 150 mM K+ ions; assay type: nucleic-acid assay; how it was run: as §2
MDA-MB-435 [9] = assay: Antitumor activity against human MDA-MB-435 cells xenografted in NCR nu/nu mouse assessed as tumor volume at an escalating dose of 25 to 42 mg/kg, ip administered on day 10 post-implantation followed by subsequent dose regimen of 3 times a week on alternative days for 3 weeks measured after 35 days (RVb = > 1350 mm'3); assay type: functional; settings: dose mg/kg 25-42; route intraperitoneal
How it was run: (§3)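 Female NCR/NU NU mice, about 9 weeks old. Inoculated sc on the right flank with 1.5×10^6 MDA-MB-435 cells in 0.1 mL RPMI 1640. Groups of seven matched by tumor volume. Given ip 3× weekly on alternate days in escalating weekly doses. Control received 150 μl 10 mM citrate. Tumor volume (l × w^2)/2 measured by microcaliper at least twice weekly. % T/C = treated/control mean volume.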

MDA-MB-435 [10] = assay: Antitumor activity against human MDA-MB-435 cells xenografted in NCR nu/nu mouse at an escalating dose of 25 to 42 mg/kg, ip administered on day 10 post-implantation followed by subsequent dose regimen of 3 times a week on alternative days for 3 weeks measured after 35 days relative to control; assay type: functional; settings: dose mg/kg 25-42; route intraperitoneal; how it was run: as §3
Mus musculus [11] = assay: (§4) Toxicity in NCR nu/nu mouse xenografted with human MDA-MB-435 cells assessed as average body weight at an escalating dose of 25 to 42 mg/kg, ip administered on day 10 post-implantation followed by subsequent dose regimen of 3 times a week on alternative days for 3 weeks measured on day 17 (RVb = 22 +/- 1.8 g); assay type: organism-based; set-up: dose 25-42 mg/kg, route intraperitoneal; settings: in vivo, 504 h
How it was run: (§5)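 Female NCR/NU NU mice with sc MDA-MB-435 flank xenografts. Seven mice dosed ip 3× weekly on alternate days, escalating weekly from 25 through 32 to 42 mg/kg. Controls received 150 μl 10 mM citrate. Individual body weights taken at least twice weekly. Average ± standard deviation given for days 17, 24, 31 and 35.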

Mus musculus [12] = assay: as §4, with “24” for “17”, “22.5” for “22”, “1.5” for “1.8”; assay type: organism-based; set-up: dose 25-42 mg/kg, route intraperitoneal; settings: in vivo, 504 h; how it was run: as §5
Mus musculus [13] = assay: as §4, with “31” for “17”, “23.9” for “22”, “1” for “1.8”; assay type: organism-based; set-up: dose 25-42 mg/kg, route intraperitoneal; settings: in vivo, 504 h; how it was run: as §5
Mus musculus [14] = assay: as §4, with “35” for “17”, “24.6” for “22”, “1.3” for “1.8”; assay type: organism-based; set-up: dose 25-42 mg/kg, route intraperitoneal; settings: in vivo, 504 h; how it was run: as §5
MIA PaCa-2 = assay: Cytotoxicity against human MIAPaCa2 cells; assay type: functional, cell-based
MDA-MB-435 [15] = assay: Antitumor activity against human MDA-MB-435 cells xenografted in NCR nu/nu mouse at 20 mg/kg, ip administered 3 times a week for 4 weeks measured after 35 days post-implantation relative to control; assay type: functional; settings: route intraperitoneal
How it was run: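 Female NCR/NU NU mice bearing sc flank MDA-MB-435 xenografts (1.5×10^6 cells), groups matched by tumor volume. Eight mice dosed ip at 20 mg/kg, 3× weekly for four weeks from day 0. Tumor volume (l × w^2)/2 measured by caliper at least twice weekly. % T/C = average treated volume over citrate-control volume.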

Mus musculus [16] = assay: Toxicity in NCR nu/nu mouse xenografted with human MDA-MB-435 cells assessed as average body weight at 20 mg/kg, ip administered 3 times a week for 4 weeks measured on day 31 (RVb = 23.9 +/- 1 g); assay type: organism-based; set-up: dose 20 mg/kg, route intraperitoneal; settings: in vivo, 672 h

O=C1NCc2cccc(c2)CNC(=O)c2coc(n2)-c2csc(n2)-c2cccc(n2)-c2nc(co2)-c2nc1co2
IC50 [1]: 1 µM
IC50 [2]: 0.26 µM
IC50 [3]: > 10 µM
IC50 [4]: > 10 µM

O=C1NCc2cc(Br)cc(c2)CNC(=O)c2coc(n2)-c2coc(n2)-c2cc(Br)cc(n2)-c2nc(co2)-c2nc1co2
IC50 [1]: > 10 µM
IC50 [2]: > 10 µM
IC50 [3]: > 10 µM
IC50 [4]: > 10 µM

CN(C)CCc1cc2cc(c1)CNC(=O)c1coc(n1)-c1coc(n1)-c1cccc(n1)-c1nc(co1)-c1nc(co1)C(=O)NC2
IC50 [1]: 0.18 µM
IC50 [2]: 0.04 µM
IC50 [3]: > 10 µM
IC50 [4]: 0.55 µM
deltaT (Nucleic Acid [5]): 0 °C
deltaT (Nucleic Acid [6]): 0.5 °C
deltaT (Nucleic Acid [7]): 20.5 °C
deltaT (Nucleic Acid [8]): 37 °C
Activity (MDA-MB-435 [9]): <400 mm3
T/C (MDA-MB-435 [10]): 27.7%
Activity (Mus musculus [11]): 19.7 g
Activity (Mus musculus [12]): 20.2 g
Activity (Mus musculus [13]): 20.9 g
Activity (Mus musculus [14]): 21.2 g

O=C(NCCc1cc2cc(c1)CNC(=O)c1coc(n1)-c1coc(n1)-c1cc(Br)cc(n1)-c1nc(co1)-c1nc(co1)C(=O)NC2)OCc1ccccc1
IC50 [1]: 1 µM
IC50 [2]: 0.6 µM
IC50 [3]: > 10 µM
IC50 [4]: > 10 µM

O=C(NCCc1cc2cc(c1)CNC(=O)c1coc(n1)-c1coc(n1)-c1cc(OCCCN3C(=O)c4ccccc4C3=O)cc(n1)-c1nc(co1)-c1nc(co1)C(=O)NC2)OCc1ccccc1
IC50 [1]: > 10 µM
IC50 [2]: > 10 µM
IC50 [3]: > 10 µM
IC50 [4]: > 10 µM

O=C1NCCNCCNC(=O)c2coc(n2)-c2coc(n2)-c2cccc(n2)-c2nc(co2)-c2nc1co2
IC50 [1]: > 10 µM
IC50 [2]: 4 µM
IC50 [3]: > 10 µM
IC50 [4]: > 10 µM

O=C1NCc2cccc(n2)CNC(=O)c2coc(n2)-c2coc(n2)-c2cccc(n2)-c2nc(co2)-c2nc1co2
IC50 [1]: > 5 µM
IC50 [2]: > 5 µM
IC50 [3]: > 5 µM
IC50 [4]: > 5 µM

O=C1NCc2cccc(c2)CNC(=O)c2coc(n2)-c2csc(n2)-c2cccc(n2)-c2nc(cs2)-c2nc1co2
IC50 [1]: > 10 µM
IC50 [2]: > 10 µM
IC50 [3]: > 10 µM
IC50 [4]: > 10 µM
deltaT (Nucleic Acid [5]): 0 °C
deltaT (Nucleic Acid [6]): 0 °C
deltaT (Nucleic Acid [7]): 0 °C

O=C1NCc2cccc(c2)CNC(=O)c2coc(n2)-c2coc(n2)-c2cccc(n2)-c2nc(co2)-c2nc1co2
IC50 [1]: 1.05 µM
IC50 [2]: 1.2 µM
IC50 [3]: 4.5 µM
IC50 [4]: 1.5 µM
deltaT (Nucleic Acid [5]): 0 °C
deltaT (Nucleic Acid [6]): 0 °C
deltaT (Nucleic Acid [7]): 7.5 °C

O=C1NCc2cc(Br)cc(c2)CNC(=O)c2coc(n2)-c2coc(n2)-c2cc(OCCCN3C(=O)c4ccccc4C3=O)cc(n2)-c2nc(co2)-c2nc1co2
IC50 [1]: 1 µM
IC50 [2]: 1 µM
IC50 [3]: > 10 µM
IC50 [4]: > 10 µM

O=C1NCc2cc(Br)cc(c2)CNC(=O)c2coc(n2)-c2coc(n2)-c2cccc(n2)-c2nc(co2)-c2nc1co2
IC50 [1]: 0.3 µM
IC50 [2]: 0.06 µM
IC50 [3]: > 10 µM
IC50 [4]: 1 µM

NCCc1cc2cc(c1)CNC(=O)c1coc(n1)-c1coc(n1)-c1cccc(n1)-c1nc(co1)-c1nc(co1)C(=O)NC2
IC50 [1]: 0.09 µM
IC50 [2]: 0.03 µM
IC50 [3]: > 10 µM
IC50 [4]: 0.14 µM
deltaT (Nucleic Acid [5]): 0 °C
deltaT (Nucleic Acid [6]): 0.5 °C
deltaT (Nucleic Acid [7]): 21 °C

O=C1NCc2cccc(c2)CNC(=O)c2coc(n2)-c2coc(n2)-c2cc(Br)cc(n2)-c2nc(co2)-c2nc1co2
IC50 [1]: 0.3 µM
IC50 [2]: 0.15 µM
IC50 [3]: 2 µM
IC50 [4]: 1 µM

O=C1NCc2cc(CCNC(=O)C(F)(F)F)cc(c2)CNC(=O)c2coc(n2)-c2coc(n2)-c2cccc(n2)-c2nc(co2)-c2nc1co2
IC50 [1]: 0.17 µM
IC50 [2]: 0.07 µM
IC50 [3]: > 10 µM
IC50 [4]: > 10 µM

O=C(NCCc1cc2cc(c1)CNC(=O)c1coc(n1)-c1coc(n1)-c1cccc(n1)-c1nc(co1)-c1nc(co1)C(=O)NC2)OCc1ccccc1
IC50 [1]: 0.12 µM
IC50 [2]: 0.12 µM
IC50 [3]: > 10 µM
IC50 [4]: > 10 µM

CC(C)[C@@H]1NC(=O)c2coc(n2)-c2coc(n2)-c2coc(n2)[C@H](C(C)C)NC(=O)c2coc(n2)-c2coc(n2)-c2coc1n2 [HEXAOXAZOLE DIVALINE]
IC50 (MIA PaCa-2): 0.5 µM
IC50 [1]: 0.6 µM
IC50 [2]: 0.4 µM
IC50 [3]: 8.5 µM
IC50 [4]: 0.5 µM

NCCCOc1cc2nc(c1)-c1nc(co1)-c1nc(co1)C(=O)NCc1cccc(c1)CNC(=O)c1coc(n1)-c1coc-2n1
IC50 [1]: 5 µM
IC50 [2]: 3 µM
IC50 [3]: > 10 µM
IC50 [4]: > 10 µM

CCc1c2c(nc3ccc(OC(=O)N4CCC(N5CCCCC5)CC4)cc13)-c1cc3c(c(=O)n1C2)COC(=O)[C@]3(O)CC [IRINOTECAN]
T/C (MDA-MB-435 [15]): 6.1%
Activity (Mus musculus [16]): 18.4 g

O=C1NCc2cccc(c2)CNC(=O)c2coc(n2)-c2coc(n2)-c2cc(OCCCN3C(=O)c4ccccc4C3=O)cc(n2)-c2nc(co2)-c2nc1co2
IC50 [1]: 4.5 µM
IC50 [2]: 0.4 µM
IC50 [3]: > 10 µM
IC50 [4]: > 10 µM
